{"data": "Measured values pooled from the literature", "target": "Serine/threonine-protein kinase MARK2 (MARK2, Homo sapiens, UniProt Q7KZI7)", "note": "Each line is one published result; the experiments were not run side by side."}
{"Structure (SMILES)": "C[C@H](c1ccnc(Nc2nc3ccc(-c4cc(N(C)C)ncn4)cc3[nH]2)c1)N1CCN(C(=O)CC(F)(F)F)CC1", "read-out": "cell-free assay", "method": "competition with immobilised ligand", "concentration": "0.1 µM", "remaining binding [%]": 100}
{"Structure (SMILES)": "O=C(NCCCN1CCOCC1)c1ccc(Nc2nccc(-c3cc4ccccc4s3)n2)cc1", "read-out": "binding", "method": "competition with immobilised ligand", "concentration": "1 µM", "remaining binding [%]": 81}
{"Structure (SMILES)": "CC1CCCN1c1nccc(-c2cnn3ncccc23)n1 (stereo not shown)", "read-out": "binding", "concentration": "1 µM", "remaining binding [%]": 70}
{"Structure (SMILES)": "c1cncc(-c2cccc(Nc3nccc(NC4CCCCC4)n3)c2)c1", "read-out": "binding", "method": "competition with immobilised ligand", "concentration": "10 µM", "remaining binding [%]": 81}
{"Structure (SMILES)": "O=C(c1ccc(Nc2nccc(-c3cc4ccccc4s3)n2)cc1)N1CCC(N2CCCC2)CC1", "read-out": "binding", "method": "competition with immobilised ligand", "concentration": "1 µM", "remaining binding [%]": 91}
{"Structure (SMILES)": "O=S(=O)(NC1CCC(c2cc(F)ccc2F)(S(=O)(=O)c2ccc(Cl)cc2)CC1)C(F)(F)F (stereo not shown)", "read-out": "cell-free assay", "method": "competition with immobilised ligand", "concentration": "1 µM", "remaining binding [%]": 100}
{"Structure (SMILES)": "CNC(=O)[C@@H]1CC[C@@H](n2c(-c3ccc4cnccc4c3)nc3ccc(C(=O)NCc4cccc(C(N)=O)c4)cc32)C1", "read-out": "binding", "method": "competition with immobilised ligand", "concentration": "1 µM", "remaining binding [%]": 100}
{"Structure (SMILES)": "C[C@@]1(Cc2ccc(C#N)cc2)C(=O)N(c2cc(Cl)cc(Cl)c2)c2ncc(C(=O)NC3(c4nc(C5CCC5)no4)CC3)n21", "read-out": "cell-free assay", "method": "competition with immobilised ligand", "concentration": "1 µM", "remaining binding [%]": 85}
{"Structure (SMILES)": "COc1cnc(Nc2cccc(S(N)(=O)=O)c2)nc1N1CCN(c2ccccc2)C(=O)C1", "read-out": "binding", "method": "competition with immobilised ligand", "concentration": "1 µM", "remaining binding [%]": 100}
{"Structure (SMILES)": "CN(CCCC(F)(F)F)c1nccc(-c2cnn3ncccc23)n1", "read-out": "binding", "concentration": "1 µM", "remaining binding [%]": 100}
{"Structure (SMILES)": "C[C@@H](c1ccc(-n2cnc3c(N)ncnc32)cc1)N1CCc2nn(C)c(Cc3ccccc3)c2C1=O", "read-out": "binding", "method": "competition with immobilised ligand", "concentration": "0.1 µM", "remaining binding [%]": 91}
{"Structure (SMILES)": "COc1cccc(CNC(=O)c2nc3scc(COCc4ccc(C(=O)O)cc4)c3c(=O)[nH]2)c1", "read-out": "cell-free assay", "method": "competition with immobilised ligand", "concentration": "1 µM", "remaining binding [%]": 100}
{"Structure (SMILES)": "COc1ncc2cc3ccccc3nc2c1C#N", "read-out": "cell-free assay", "method": "competition with immobilised ligand", "concentration": "5 µM", "remaining binding [%]": 97}
{"Structure (SMILES)": "O=C(Nc1cccnn1)N1CCC(=Cc2cccc(Oc3ccc(C(F)(F)F)cn3)c2)CC1", "read-out": "cell-free assay", "method": "competition with immobilised ligand", "concentration": "1 µM", "remaining binding [%]": 100}
{"Structure (SMILES)": "N[C@@H]1CCN(c2nccc(-c3cnn4ncccc34)n2)C1", "read-out": "binding", "concentration": "1 µM", "remaining binding [%]": 100}
{"Structure (SMILES)": "O=C(NCCCN1CCOCC1)c1ccc(Nc2ncc(Cl)c(-c3ccc(Cl)s3)n2)cc1", "read-out": "binding", "method": "competition with immobilised ligand", "concentration": "1 µM", "remaining binding [%]": 74}
{"Structure (SMILES)": "CN(c1nccc(-c2cnn3ncccc23)n1)C1CC1", "read-out": "binding", "concentration": "1 µM", "remaining binding [%]": 100}
{"Structure (SMILES)": "COc1ccc2cc(OCC3(C(=O)O)CN(C(=O)c4ccc(F)cc4)C3)ccc2c1", "read-out": "cell-free assay", "method": "competition with immobilised ligand", "concentration": "1 µM", "remaining binding [%]": 91}
{"Structure (SMILES)": "CN(C)c1nccc(-c2cnc3ncccn23)n1", "read-out": "binding", "concentration": "1 µM", "remaining binding [%]": 100}
{"Structure (SMILES)": "O=C(NCC1CCOCC1)c1n[nH]cc1NC(=O)c1c(F)cccc1F", "read-out": "binding", "method": "competition with immobilised ligand", "concentration": "1 µM", "remaining binding [%]": 71}
{"Structure (SMILES)": "CO[C@@H](C)c1c(Nc2ccc([C@@H](N(C)C(=O)C3CCS(=O)(=O)CC3)C(F)(F)F)cc2)cnc2cc(Cl)nn12", "read-out": "cell-free assay", "method": "competition with immobilised ligand", "concentration": "1 µM", "remaining binding [%]": 100}
{"Structure (SMILES)": "c1cnn2ncc(-c3ccnc(N4CCC45COC5)n3)c2c1", "read-out": "binding", "concentration": "1 µM", "remaining binding [%]": 63}
